From paper PMC7157925 (Steroids, 2003)

What was measured:
HSV-2 = assay: Virucidal assay; design: species or system herpes simplex virus type 2; settings: HSV-2 suspension incubated with compound 1 h at 37 °C
Method in brief: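 HSV-2 strain G suspension (4×10^5 PFU) mixed with an equal volume of maintenance medium (MEM, 1.5% bovine serum), with or without various concentrations of test compound, 1 h at 37 °C. Samples then diluted in cold maintenance medium, and residual infectivity titrated by plaque formation on Vero cells. Compound stock 10 mg/ml in DMSO, filter-sterilized. VC50 is the concentration inactivating virions by 50%.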

HSV-2 strain G = assay: Antiviral assay, reduction of virus plaque formation in Vero cells; type: cell-based, herpes simplex virus type 2; settings: at a concentration up to 50 μg/ml
[1] = tested on: endothelin-converting enzyme; settings: ref [20]; cited from earlier work

| SMILES | VC50, concentration required to inactivate virus by 50%±S.D. (HSV-2) [µg/mL] | Activity against HSV-2 (HSV-2 strain G) | Activity in the endothelin-converting enzyme assay [1] |
| --- | --- | --- | --- |
| CC(C)CCC[C@@H](C)[C@H]1CC[C@H]2[C@@H]3CC[C@H]4C[C@H](O)[C@@H](O)C[C@]4(C)[C@H]3CC[C@]12C [Compound 5, 2β,3α-Dihydroxy-5α-cholestane] | > 100 | not active | – |
| C=CCCC[C@@H](C)[C@H]1CC[C@H]2[C@@H]3CC[C@H]4C[C@H](OS(=O)(=O)O)[C@@H](OS(=O)(=O)O)C[C@]4(C)[C@H]3CC[C@]12C [Compound 19, Halistanol disulfate B] | – | – | active |
